From ChEMBL document CHEMBL3120102, “Structure-based design, synthesis and biological evaluation of novel anthra[1,2-d]imidazole-6,11-dione homologues as potential antitumor agents” (2013)

Tests used:
Format in all cases: functional
[1] = system: SF-268; assay: Cytotoxicity against human SF268 cells assessed as growth inhibition after 48 hrs by SRB assay
Procedure, shortened: (§1)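 NCI 60-cell-line screen, five-dose stage: each cell line exposed for 48 h to five concentrations spanning five log steps; cellular protein measured by sulforhodamine B colorimetry. A time-zero cell control and plates without drug are used to derive GI50, TGI and LC50 from log-concentration dose-response curves.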

[2] = system: SNB-19; assay: Cytotoxicity against human SNB19 cells assessed as growth inhibition after 48 hrs by SRB assay
Procedure, shortened: (§2)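 NCI 60-cell-line screen, two stages. Five-dose testing at […]. Cellular protein measured by sulforhodamine B colorimetry after 48 h drug exposure. A time-zero control and drug-free plates are used to derive GI50, TGI and LC50 from dose-response curves plotted as log10 concentration per cell line.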

[3] = system: OVCAR-3; assay: Cytotoxicity against human OVCAR3 cells assessed as growth inhibition after 48 hrs by SRB assay; procedure, shortened: as §1
[4] = system: NCI-H23; assay: Cytotoxicity against human NCI-H23 cells assessed as growth inhibition after 48 hrs by SRB assay; conditions: for TGI: NCI-H23, 48 h; procedure, shortened: as §1
[5] = system: SK-MEL-2; assay: Cytotoxicity against human SK-MEL-2 cells assessed as growth inhibition after 48 hrs by SRB assay; procedure, shortened: as §1
[6] = (§3) Cytotoxicity against human EKVX cells assessed as growth inhibition after 48 hrs by SRB assay
Procedure, shortened: (§4)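 NCI 60-cell-line five-dose screen at […]. Drug exposure was 48 h, followed by sulforhodamine B protein staining. GI50, TGI and LC50 were calculated against a time-zero control and untreated plates, with dose–response curves plotted from log10 concentration.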

[7] = system: EKVX; assay: as §3; procedure, shortened: as §4
[8] = (§5) Cytotoxicity against human UACC257 cells assessed as growth inhibition after 48 hrs by SRB assay; conditions: UACC-257, 48 h; procedure, shortened: as §2
[9] = system: UACC-257; assay: as §5; procedure, shortened: as §2
[10] = system: K562; assay: Cytotoxicity against human K562 cells assessed as growth inhibition after 48 hrs by SRB assay; conditions: for GI50 / TGI / CC50: K562, 48 h; for CC50: read-out: LC50 (the source's name); procedure, shortened: as §4
[11] = system: SF-539; assay: Cytotoxicity against human SF539 cells assessed as growth inhibition after 48 hrs by SRB assay; conditions: for GI50 / TGI / CC50: SF-539, 48 h; for CC50: read-out: LC50 (the source's name); procedure, shortened: as §1
[12] = system: MDA-MB-435; assay: Cytotoxicity against human MDA-MB-435 cells assessed as growth inhibition after 48 hrs by SRB assay; procedure, shortened: as §1
[13] = system: UACC-62; assay: Cytotoxicity against human UACC62 cells assessed as growth inhibition after 48 hrs by SRB assay; procedure, shortened: as §2
[14] = system: MOLT-4; assay: Cytotoxicity against human MOLT4 cells assessed as growth inhibition after 48 hrs by SRB assay; procedure, shortened: as §1
[15] = system: HT-29; assay: Cytotoxicity against human HT-29 cells assessed as cell growth at 10 uM after 48 hrs by SRB assay; conditions: HT-29, 48 h, read-out: Activity
[16] = system: HCT-116; assay: Cytotoxicity against human HCT116 cells assessed as growth inhibition after 48 hrs by SRB assay; procedure, shortened: as §4
[17] = system: A549; assay: Cytotoxicity against human A549 cells assessed as growth inhibition after 48 hrs by SRB assay; procedure, shortened: as §4
[18] = system: RXF 393; assay: Cytotoxicity against human RXF393 cells assessed as growth inhibition after 48 hrs by SRB assay; conditions: for GI50 / TGI / CC50: RXF 393, 48 h; for CC50: read-out: LC50 (the source's name); procedure, shortened: as §1
[19] = (§6) Cytotoxicity against human UO31 cells assessed as growth inhibition after 48 hrs by SRB assay; conditions: UO-31, 48 h; procedure, shortened: as §2
[20] = system: UO-31; assay: as §6; procedure, shortened: as §2
[21] = system: OVCAR-5; assay: (§7) Cytotoxicity against human OVCAR5 cells assessed as growth inhibition after 48 hrs by SRB assay; procedure, shortened: as §1
[22] = as §7; conditions: OVCAR-5, 48 h; procedure, shortened: as §1
[23] = system: SK-OV-3; assay: Cytotoxicity against human SKOV3 cells assessed as growth inhibition after 48 hrs by SRB assay; procedure, shortened: as §1
[24] = system: A498; assay: Cytotoxicity against human A498 cells assessed as growth inhibition after 48 hrs by SRB assay; conditions: for GI50 / TGI / CC50: A498, 48 h; for CC50: read-out: LC50 (the source's name); procedure, shortened: as §4
[25] = system: DU-145; assay: Cytotoxicity against human DU145 cells assessed as growth inhibition after 48 hrs by SRB assay; conditions: for GI50 / TGI / CC50: DU-145, 48 h; for CC50: read-out: LC50 (the source's name); procedure, shortened: as §4
[26] = system: HL-60(TB); assay: Cytotoxicity against human HL-60(TB) cells assessed as growth inhibition after 48 hrs by SRB assay
Procedure, shortened: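 NCI 60-cell panel five-concentration stage (0.01, 0.1, 1, 10, 100) in HL-60(TB). Cellular protein was measured by sulforhodamine B colorimetry after 48 h of exposure. A time-zero cell control and untreated plates allowed calculation of GI50, TGI and LC50. These were read from log10 concentration dose-response curves.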

[27] = system: T47D; assay: Cytotoxicity against human T47D cells assessed as growth inhibition after 48 hrs by SRB assay; procedure, shortened: as §2
[28] = system: Malme-3M; assay: Cytotoxicity against human MALME-3M cells assessed as growth inhibition after 48 hrs by SRB assay; conditions: for CC50: read-out: LC50 (the source's name); procedure, shortened: as §4
[29] = system: MDA-MB-468; assay: Cytotoxicity against human MDA-MB-468 cells assessed as cell growth at 10 uM after 48 hrs by SRB assay; conditions: MDA-MB-468, 48 h, read-out: Activity
Procedure, shortened: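 First stage of the NCI 60 human tumour cell line screen: a single dose is tested against every line. Cell growth is read as cellular protein by sulforhodamine B colorimetry after 48 h of drug exposure, with reference to a time-zero control and to untreated plates.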

## CN(C)CCCSc1nc2ccc3c(c2[nH]1)C(=O)c1ccccc1C3=O
[1]
  growth inhibition (GI): Dose-dependent effect
[1]; SF-268, 48 h
  GI50: 4.34 µM
  TGI: 17.7 µM
[2]
  growth inhibition (GI): Dose-dependent effect
[2]; SNB-19, 48 h
  GI50: 7.2 µM
  TGI: 20.7 µM
[3]
  growth inhibition (GI): Dose-dependent effect
[3]; OVCAR-3, 48 h
  GI50: 3.73 µM
  TGI: 18.2 µM
[4]
  growth inhibition (GI): Dose-dependent effect
  TGI: 19.7 µM
[5]
  growth inhibition (GI): Dose-dependent effect
[5]; SK-MEL-2, 48 h
  GI50: 13.3 µM
  TGI: 26.3 µM
[6]
  GI50: 4.2 µM
  TGI: 20.1 µM
[7]
  growth inhibition (GI): Dose-dependent effect
[8]
  GI50: 19.8 µM
  TGI: 34.1 µM
[9]
  growth inhibition (GI): Dose-dependent effect
[10]
  growth inhibition (GI): Dose-dependent effect
  GI50: 2.04 µM
  TGI: 4.73 µM
  CC50: 13.6 µM
[11]
  growth inhibition (GI): Dose-dependent effect
  GI50: 10.9 µM
  TGI: 22.7 µM
  CC50: 47.7 µM
[12]
  growth inhibition (GI): Dose-dependent effect
[12]; MDA-MB-435, 48 h
  GI50: 10.4 µM
  TGI: 22.2 µM
[13]
  growth inhibition (GI): Dose-dependent effect
[13]; UACC-62, 48 h
  GI50: 10.8 µM
  TGI: 23 µM
[14]
  growth inhibition (GI): Dose-dependent effect
[14]; MOLT-4, 48 h
  GI50: 2.06 µM
  TGI: 6.6 µM
[15]
  growth at 10 µM: 17.8%
[16]
  growth inhibition (GI): Dose-dependent effect
[16]; HCT-116, 48 h
  GI50: 1.85 µM
  TGI: 8.75 µM
[17]
  growth inhibition (GI): Dose-dependent effect
[17]; A549, 48 h
  TGI: 12.6 µM
[18]
  growth inhibition (GI): Dose-dependent effect
  GI50: 1.89 µM
  TGI: 12.8 µM
  CC50: 42.3 µM
[19]
  GI50: 0.564 µM
  TGI: 11.7 µM
[20]
  growth inhibition (GI): Dose-dependent effect
[21]
  growth inhibition (GI): Dose-dependent effect
[22]
  GI50: 12.7 µM
  TGI: 25.9 µM
[23]
  growth inhibition (GI): Dose-dependent effect
[23]; SK-OV-3, 48 h
  GI50: 1.72 µM
  TGI: 20.7 µM
[24]
  growth inhibition (GI): Dose-dependent effect
  GI50: 12.1 µM
  TGI: 24.8 µM
  CC50: 51 µM
[25]
  growth inhibition (GI): Dose-dependent effect
  GI50: 2.38 µM
  TGI: 12.9 µM
  CC50: 35.9 µM
[26]
  growth inhibition (GI): Dose-dependent effect
[26]; HL-60, 48 h
  GI50: 2.41 µM
  TGI: 8.52 µM
[27]
  GI50: 8.73 µM
  TGI: 24.8 µM
  growth inhibition (GI): Dose-dependent effect
[28]
  GI50: 13.9 µM
  TGI: 27 µM
  growth inhibition (GI): Dose-dependent effect
  CC50: 52.4 µM

## O=C1c2ccccc2C(=O)c2c1ccc1nc(SCCN3CCCC3)[nH]c21
[1]
  growth inhibition (GI): Dose-dependent effect
[1]; SF-268, 48 h
  GI50: 9.54 µM
  LC50 (concentration killing 50% of cells relative to time zero): 52.9 µM
  TGI: 22.8 µM
[2]
  growth inhibition (GI): Dose-dependent effect
[2]; SNB-19, 48 h
  GI50: 17.1 µM
  LC50: 59.7 µM
  TGI: 31.9 µM
[3]
  growth inhibition (GI): Dose-dependent effect
[3]; OVCAR-3, 48 h
  GI50: 2.76 µM
  LC50 (50% lethal concentration): 35.6 µM
  TGI: 11.1 µM
[4]
  growth inhibition (GI): Dose-dependent effect
  TGI: 25.7 µM
[5]
  growth inhibition (GI): Dose-dependent effect
[5]; SK-MEL-2, 48 h
  GI50: 17.1 µM
  LC50 (50% lethal concentration): 63.5 µM
  TGI: 32.9 µM
[6]
  TGI: 26.5 µM
[7]
  growth inhibition (GI): Dose-dependent effect
[8]
  GI50: 18 µM
  LC50: 56.8 µM
  TGI: 31.9 µM
[9]
  growth inhibition (GI): Dose-dependent effect
[10]
  growth inhibition (GI): Dose-dependent effect
  GI50: 1.7 µM
  TGI: 5.2 µM
  CC50: 72 µM
[11]
  growth inhibition (GI): Dose-dependent effect
  GI50: 6.79 µM
  TGI: 20.2 µM
  CC50: 47.4 µM
[12]
  growth inhibition (GI): Dose-dependent effect
[12]; MDA-MB-435, 48 h
  GI50: 4.18 µM
  LC50: 43.9 µM
  TGI: 16.2 µM
[13]
  growth inhibition (GI): Dose-dependent effect
[13]; UACC-62, 48 h
  GI50: 15.8 µM
  LC50: 57.4 µM
  TGI: 30.1 µM
[14]
  growth inhibition (GI): Dose-dependent effect
[14]; MOLT-4, 48 h
  GI50: 1.51 µM
  LC50 (50% lethal concentration): 19.1 µM
  TGI: 4.29 µM
[16]
  growth inhibition (GI): Dose-dependent effect
[16]; HCT-116, 48 h
  GI50: 1.64 µM
  LC50: 8.15 µM
  TGI: 3.66 µM
[29]
  growth at 10 µM: 67.9%
[17]
  growth inhibition (GI): Dose-dependent effect
[17]; A549, 48 h
  GI50: 3.8 µM
  TGI: 15 µM
[18]
  growth inhibition (GI): Dose-dependent effect
  GI50: 3.08 µM
  TGI: 16.3 µM
  CC50: 48.5 µM
[19]
  GI50: 2.08 µM
  LC50: 44.9 µM
  TGI: 15.8 µM
[20]
  growth inhibition (GI): Dose-dependent effect
[21]
  growth inhibition (GI): Dose-dependent effect
[22]
  GI50: 15.5 µM
  LC50: 55.8 µM
  TGI: 29.4 µM
[23]
  growth inhibition (GI): Dose-dependent effect
[23]; SK-OV-3, 48 h
  GI50: 10.5 µM
  LC50 (concentration killing 50% of cells present at time zero): 54 µM
  TGI: 23.8 µM
[24]
  growth inhibition (GI): Dose-dependent effect
  GI50: 5.82 µM
  TGI: 21.3 µM
  CC50: 49.4 µM
[25]
  growth inhibition (GI): Dose-dependent effect
  GI50: 3.42 µM
  TGI: 14.9 µM
  CC50: 39.6 µM
[26]
  growth inhibition (GI): Dose-dependent effect
[26]; HL-60, 48 h
  GI50: 1.13 µM
  LC50: 57.6 µM
  TGI: 11.9 µM
[27]
  GI50: 17.5 µM
  LC50: 92.8 µM
  TGI: 40.3 µM
  growth inhibition (GI): Dose-dependent effect
[28]
  GI50: 14 µM
  TGI: 28.8 µM
  growth inhibition (GI): Dose-dependent effect
  CC50: 59.4 µM
